The nature of experiment [1]: S. cerevisiae growth inhibition in permissive medium (OD615), pilot counter-assay for S. cerevisiae lifespan shortening project, permissive growth control (AID 705;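 active = growth inhibition above 25% in both replicates, a cutoff set 3 SD above the mean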). The note with it: OD615, 24 h, at 10 µM, active compounds read high. Put shortly:
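System: S. cerevisiae with engineered DeaD lifespan system / Measured by: absorbance (optical density) at 615 nm / Read-out: reduction in yeast growth (OD615) / Times: 4 h cell pre-growth, 24 h exposure at 30 °C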

A short description of experiment [2]: S. cerevisiae growth inhibition in restrictive medium, OD615, pilot screen, restrictive growth control, yeast lifespan reduction project (AID 706;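 active = growth inhibition above a set limit, 3 SD over mean compound inhibition, in both replicates, cut at about 43% in these data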;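 note: modified DeaD lifespan yeast strain shifted to restrictive glucose medium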). The settings on record: OD615, 48 h, at 10 µM, active compounds read high. Put shortly:
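System: Engineered S. cerevisiae DeaD strain | Buffer or medium: Glucose-based CSMM-D restrictive medium | Schedule: 4 h pre-incubation, 48 h exposure at 30 °C | Technique: Optical density at 615 nm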

Experiment [3] in a line: doxorubicin toxicity protection in MRP-1 cells – H69AR cells, CellTiter-Glo, duplicate, MRP-1 activator project, pilot screen (AID 807;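 active = viability increase at or above a cutoff of the median across tested compounds plus 3 SD, cut at about 8.5% in these data, passing the limit was not always enough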;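 note: compound pretreatment 18-22 h then 72 h combined with doxorubicin; 0% = doxorubicin alone and 100% = vehicle without doxorubicin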). The settings on record: H69AR viability with doxorubicin, CellTiter-Glo luminescence; at 10 µM; active compounds read high.
Experiment [4] in a line: viability of PTEN-null HCT116 cells – cell-based, HCT116 clonal line, CellTiter-Glo, pilot screen (AID 824).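 Note: 0% = 20 µM Hyamine control and 100% = vehicle cell control.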 The settings on record: HCT116 PTEN-deleted viability, 60 h, at 10 µM, active compounds read low. (In general: ATP-based viability assays read luminescence as a measure of living cells.)
Experiment [5] can be described thus: RAM pathway blockade in budding yeast – dse1pr::URA3 reporter, 5-FOA selection, pilot screen (AID 869;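 active = inhibition over a set limit, the all-compound mean plus 3 SD, in both replicate runs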;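 note: 0% = DMSO wells with no growth and 100% = 10 µM 1-NA-PP1 with full growth; RAM network block rescues cells from 5-FOA so hits raise OD615 growth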). The settings on record: S. cerevisiae dse1pr::URA3 5-FOA growth, OD615, 2 d; at 10 µM; active compounds read high; strain carries analog-sensitive mutant Cbk1 kinase.
Experiment [6] is described as follows: RAM signaling pathway blockade in yeast – S. cerevisiae, Pdr1DBD-CYC8 efflux-inhibited sensitized strain, primary screen (AID 1298;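 active = RAM network inhibition above 8.4% in each of two replicates, 3 SD over the compound average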;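 note: 0% = DMSO untreated cells without growth and 100% = 10 µM 1-NA-PP1 full growth; higher means more yeast growth rescued from 5-FOA killing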). The note with it: S. cerevisiae cbk1-as DSE1-URA3 strain, 5-FOA growth OD615, 2 d; at 50 µM; active compounds read high.

20 compounds from PubChem BioAssay can be followed below.

A number with no mark means an inactive call. Inconclusive results are not listed. Active and inactive are the calls of the source.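 Rule for the calls, unless noted: active = viability at or below 27.92% in each of two runs, the all-compound median minus 4 SD; inconclusive = no clear call, values can overlap the other calls; inactive = the rest.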

Broadly, the viability is a read-out of living cells in per cent, often relative to untreated cells. One may read the inhibition as the drop in the measured response relative to a control, in per cent.

For `Cn1c(=O)oc2cc(S(=O)(=O)N3CCCC(C(=O)NCc4ccc5c(c4)OCO5)C3)ccc21` (stereo not given), the growth inhibition was -7.5% in experiment [1] and 6.97% in experiment [2]. In experiment [3], the viability increase was -7.5%. In experiment [4], the viability was 36.4%. Besides, the inhibition in experiment [5] is 3.25%. For the same compound, in experiment [6], the RAM network inhibition was 8.39%.

For `CCCOc1nc2c(c(=O)n(C)c(=O)n2C)n1Cc1cccc2ccccc12`, the values for the growth inhibition in experiment [1] and in experiment [2] were -12.5% and -0.875%, respectively. In experiment [3], the viability increase was -4.04%. For the same compound, the viability in experiment [4] was 57.7%. The inhibition in experiment [5] was 0.84%. Besides, the RAM network inhibition in experiment [6] was 1.64%.

Regarding `Cc1cc2nc3c(c(=O)n2[nH]1)CCCC3`, the growth inhibition was -6.41% in experiment [1] and 0.415% in experiment [2]. The viability increase in experiment [3] was -1.07%. Also, in experiment [4], the viability was 105%. In addition, the inhibition in experiment [5] was 1.09%. The RAM network inhibition in experiment [6] is -0.25%.

As for `CCCCN1C(=O)C(O)(CC(=O)c2ccco2)c2cc(Br)ccc21` (stereo not given), the growth inhibition in experiment [1] was 2.79%; in experiment [2], 2.35%. Besides, in experiment [3], the viability increase is -6.26%. Moreover, in experiment [4], the viability is 11.5% (active). In addition, the inhibition in experiment [5] was -0.765%. Also, the RAM network inhibition in experiment [6] is -1.34%.

As for `COc1cc(OC)cc(C(=O)Nc2cccc(C(C)=O)c2)c1`, the growth inhibition is -6.17% in experiment [1] and -2.38% in experiment [2]. Moreover, the viability increase in experiment [3] is -2.42%. Moreover, in experiment [4], the viability was 89.9%. Besides, the inhibition in experiment [5] was 1.7%. In experiment [6], the RAM network inhibition was 1.49%.

`CCC1CCCCN1C(=O)Cn1c(=O)oc2ccccc21` (stereo not given): the growth inhibition in experiment [1] was -8.32%; in experiment [2], -4.71%. In addition, the viability increase in experiment [3] was -2.07%. In experiment [4], the viability is 101%. In experiment [5], the inhibition is 1.96%. For the same compound, the RAM network inhibition in experiment [6] was 4.3%.

On to `CC(C)(Oc1ccc(Cl)cc1)C(=O)Nc1ncccn1`, for which the growth inhibition was -5.31% in experiment [1] and -3.56% in experiment [2]. Further, the viability increase in experiment [3] is -2.32%. In experiment [4], the viability was 101%. Besides, the inhibition in experiment [5] was 1.61%. Also, the RAM network inhibition in experiment [6] is 2.05%.

In the case of `COc1ccc(S(=O)(=O)Nc2ccc(S(=O)(=O)N3CCOCC3)cc2)cc1`, the growth inhibition was -3.87% in experiment [1] and -1.83% in experiment [2]. Further, in experiment [3], the viability increase is -1.49%. For the same compound, in experiment [4], the viability was 101%. The inhibition in experiment [5] is 1.18%. Besides, the RAM network inhibition in experiment [6] is 2.87%.

Turning to `Cc1cccc(-n2ncc3c(NCc4ccccc4)ncnc32)c1`, the growth inhibition is 5.07% in experiment [1] and 12.1% in experiment [2]. Further, in experiment [3], the viability increase is -5.25%. Further, the viability in experiment [4] was 31.8%. For the same compound, the inhibition in experiment [5] was 1.38%. In experiment [6], the RAM network inhibition was 11.8%.

As to `CCNC(=O)CN(C1CCCCC1)S(=O)(=O)c1ccc(F)cc1`, the figures for the growth inhibition in experiment [1] and in experiment [2] were -8.23% and -2.66%, respectively. In addition, in experiment [3], the viability increase was -2.01%. Further, the viability in experiment [4] was 91%. For the same compound, the inhibition in experiment [5] is 3.43%. Moreover, the RAM network inhibition in experiment [6] is -0.15%.

As to `COc1cc2[nH]c(=O)n(CCCC(=O)N3CC=C(c4ccccc4)CC3)c(=O)c2cc1OC`, the figures for the growth inhibition in experiment [1] and in experiment [2] were -11.3% and -6.67%, respectively. Also, the viability increase in experiment [3] was -4.59%. In experiment [4], the viability was 80.5%. For the same compound, in experiment [5], the inhibition was 0.355%. Moreover, the RAM network inhibition in experiment [6] was 1.8%.

As for `Cc1ccc(N(CC(=O)NC2CC3CCC2C3)S(C)(=O)=O)cc1C` (stereo not given), the growth inhibition was -2.18% in experiment [1] and -4.39% in experiment [2]. For the same compound, in experiment [3], the viability increase was -2.03%. Further, the viability in experiment [4] is 96.8%. Also, in experiment [5], the inhibition is 1.26%. The RAM network inhibition in experiment [6] is 5.17%.

As to `Cc1c(C)[n+](=O)c(-c2ccc(F)cc2)c(C)n1[O-]`, the results for the growth inhibition in experiment [1] and in experiment [2] were -1.22% and 3.79%, respectively. In addition, in experiment [3], the viability increase is -3.29%. The viability in experiment [4] was 98.3%. Also, in experiment [5], the inhibition is 0.535%. Moreover, the RAM network inhibition in experiment [6] was 4.01%.

Turning to `COc1ccc(S(=O)(=O)C(C#N)c2nc3ccccc3nc2N2CCC(C)CC2)cc1` (stereo not given), the growth inhibition was -12.1% in experiment [1] and -14.1% in experiment [2]. Further, the viability increase in experiment [3] is -4.72%. The viability in experiment [4] is 87.9%. In addition, the inhibition in experiment [5] was 3.85%. Moreover, the RAM network inhibition in experiment [6] is 8.8%.

As to `c1csc(CNc2ncnc3sccc23)c1`, the growth inhibition in experiment [1] was 3.62%; in experiment [2] it was -3.59%. Besides, in experiment [3], the viability increase was -2%. Moreover, the viability in experiment [4] was 62.7%. Further, in experiment [5], the inhibition is 2.05%. Also, the RAM network inhibition in experiment [6] is 4.4%.

As for `CCN(CC)c1ccc(CNC23CN4CN(CN(C4)C2)C3)cc1`, the growth inhibition in experiment [1] was -8.69%; in experiment [2], 2.79%. Further, the viability increase in experiment [3] is -2.2%. In experiment [4], the viability was 94.1%. In addition, the inhibition in experiment [5] was 1.72%. Besides, the RAM network inhibition in experiment [6] was 2.4%.

For `O=C(Cc1ccc(Cl)cc1)Nc1ccccc1CO`, the growth inhibition is 0.105% in experiment [1] and -1.33% in experiment [2]. The viability increase in experiment [3] is 0.18%. The viability in experiment [4] is 101%. Also, in experiment [5], the inhibition was 0.45%. Moreover, in experiment [6], the RAM network inhibition is 5.48%.

Turning to `O=C(CSc1nc2c(c(=O)n1-c1ccc(Cl)cc1)SCC2)N1CCCC1`, the growth inhibition in experiment [1] was 1.32%; in experiment [2], 24.2%. The viability increase in experiment [3] was -4.23%. Further, the viability in experiment [4] is 101%. In experiment [5], the inhibition is 1.31%. Further, in experiment [6], the RAM network inhibition is 0.57%.

Take `COc1cc2c(cc1NC(C)=O)CCCC2`: the growth inhibition is -5.3% in experiment [1] and -0.3% in experiment [2]. In addition, the viability increase in experiment [3] is -4.13%. The viability in experiment [4] was 100%. Moreover, the inhibition in experiment [5] was 1.28%. Besides, the RAM network inhibition in experiment [6] is 1.23%.

As for `O=C(NC1(C(F)(F)F)Oc2ccccc2O1)N1CCCC1`, the growth inhibition in experiment [1] is -3.63%; in experiment [2] it was -7.95%. Moreover, the viability increase in experiment [3] is -6.12%. For the same compound, the viability in experiment [4] was 81.3%. Besides, the inhibition in experiment [5] is 0.56%. Moreover, in experiment [6], the RAM network inhibition is 1.58%.
